# According to ChEMBL document CHEMBL4130551, “1,2,4-Thiadiazolidin-3,5-diones as novel hydrogen sulfide donors” (Eur J Med Chem, 2018):
# Calls of active or inactive are those of the source. The calls are words filed in the database; no cut-off is given here.
# Tested on: Thoracic aorta
# Assay: Vasorelaxant activity in CD-1 mouse endothelium denuded thoracic aorta rings assessed as inhibition of L-phenylephrine-induced contraction
# Type: functional, tissue-based
# Details: not given
row,SMILES,inhibition
1,O=c1sn(-c2ccccc2)c(=O)n1-c1ccccc1,Active

# Tested on: not listed separately
# Assay: Drug metabolism in PBS buffer assessed as H2S release by measuring time required for 50% of maximum H2S release at steady state at 1 mM after 30 mins by amperometric method
# Type: physicochemical
# Details: 0.5 h, 1000 µM
# Outline: (§1)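 Amperometric real-time H2S detection at room temperature in assay buffer (10x PBS diluted 1:10 in distilled water). Donor added from DMSO stock to a final 1 mM, 1% DMSO, with 4 mM L-cysteine added where the protocol required. Recorded for 30 min. Curves computer-fitted. TCM50 is the time to reach ½ Cmax. Mean ± SE of 5 experiments.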
row,SMILES,Time [min]
1,O=c1sn(-c2ccccc2)c(=O)n1Cc1ccccc1,9.56
2,COc1ccc(-n2sc(=O)n(Cc3ccccc3)c2=O)cc1,13.46

# Tested on: not listed separately
# Assay: Drug metabolism in water at 0.5 mmol after 5 to 60 mins by ESI-MS analysis
# Type: physicochemical
# Details: buffer
row,SMILES,Drug metabolism
1,O=c1sn(-c2ccccc2)c(=O)n1-c1ccccc1,Metabolite_Notdetected

# Tested on: not listed separately
# Assay: Drug level in pH 7.4 PBS buffer treated with 2,4-Diphenyl-1,2,4-thiadiazoline-3,5-dione at 0.5 mmol after 5 to 60 mins in presence of glutathione by ESI-MS analysis
# Type: physicochemical
# Details: not given
row,SMILES,Drug metabolism
1,N[C@@H](CCC(=O)N[C@@H](CSSC(=O)N(C(=O)Nc1ccccc1)c1ccccc1)C(=O)NCC(=O)O)C(=O)O,Metabolite_Detected

# Tested on: not listed separately
# Assay: Stability in pH 7.4 PBS buffer at 0.5 mmol after 30 mins in presence of cysteine by HPLC analysis
# Type: physicochemical
# Details: PBS buffer with cysteine, read-out: Stability
row,SMILES,"remaining at 0.5 h, 0.5 mmol [%]"
1,O=c1sn(-c2ccccc2)c(=O)n1-c1ccccc1,15

# Tested on: not listed separately
# Assay: Stability in pH 7.4 PBS buffer at 0.5 mmol after 5 mins in presence of cysteine by HPLC analysis
# Type: physicochemical
# Details: PBS buffer with cysteine, read-out: Stability
row,SMILES,"remaining at 5 min, 0.5 mmol [%]"
1,O=c1sn(-c2ccccc2)c(=O)n1-c1ccccc1,82

# Tested on: not listed separately
# Assay: Drug level in pH 7.4 PBS buffer treated with 2,4-Diphenyl-1,2,4-thiadiazoline-3,5-dione at 0.5 mmol after 5 to 60 mins in presence of cysteine by HPLC-MS analysis
# Type: physicochemical
# Details: not given
row,SMILES,Drug metabolism
1,NC(CSSC(=O)N(C(=O)Nc1ccccc1)c1ccccc1)C(=O)O (centres undefined),Metabolite_Detected
2,O=C(S)N(C(=O)Nc1ccccc1)c1ccccc1,Metabolite_Detected
3,O=C(Nc1ccccc1)Nc1ccccc1 [DIPHENYLUREA],Metabolite_Detected
4,NC(CSSCC(N)C(=O)O)C(=O)O (centres undefined),Metabolite_Detected

# Tested on: Thoracic aorta
# Assay: Vasorelaxant activity in CD-1 mouse thoracic aorta rings assessed as inhibition of L-phenylephrine-induced contraction at 100 uM relative to control
# Type: functional
# Details: CD-1, Thoracic aorta
# Outline: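 Isolated aortic rings precontracted with phenylephrine (1 µM). Cumulative donor concentrations (10 nM–300 µM) or DMSO vehicle. Emax is the maximal relaxation obtained.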
row,SMILES,Emax at 100 µM [%]
1,Cc1ccc(-n2sc(=O)n(-c3ccccc3)c2=O)cc1,94.5
2,COc1ccc(-n2sc(=O)n(-c3ccccc3)c2=O)cc1,100
3,O=c1sn(-c2ccc(F)cc2)c(=O)n1-c1ccccc1,94.3
4,COc1ccc(-n2sc(=O)n(C3CCCCC3)c2=O)cc1,97.7
5,COc1ccc(-n2sc(=O)n(-c3ccc(Cl)cc3)c2=O)cc1,98.6
6,COc1ccc(-n2sc(=O)n(-c3ccc(C)cc3)c2=O)cc1,99
7,COc1ccc(-n2sc(=O)n(-c3ccc(OC)cc3)c2=O)cc1,95
8,O=c1sn(-c2ccccc2)c(=O)n1-c1ccccc1,99.7

# Tested on: not listed separately
# Assay: Drug metabolism in pH 7.4 PBS buffer assessed as phenyl(phenylcarbamoyl)carbamothioic S-acid formation at 0.5 mmol after 5 to 60 mins in presence of cysteine by HPLC-MS analysis
# Type: physicochemical
# Details: not given
row,SMILES,Drug metabolism
1,O=c1sn(-c2ccccc2)c(=O)n1-c1ccccc1,Metabolite_Detected

# Tested on: not listed separately
# Assay: Drug metabolism in pH 7.4 PBS buffer at 0.5 mmol after 5 to 60 mins in presence of S-methyl cysteine by ESI-MS analysis
# Type: physicochemical
# Details: not given
row,SMILES,Drug metabolism
1,O=c1sn(-c2ccccc2)c(=O)n1-c1ccccc1,Metabolite_Notdetected

# Tested on: not listed separately
# Assay: Drug metabolism in PBS buffer assessed as H2S release by measuring time required for 50% of maximum H2S release at steady state at 1 mM after 30 mins in presence of 4 mM L-cysteine by amperometric method
# Type: physicochemical
# Details: 0.5 h, 1000 µM
# Outline: as §1
row,SMILES,Time [min]
1,O=c1sn(-c2ccccc2)c(=O)n1Cc1ccccc1,11.4
2,COc1ccc(-n2sc(=O)n(Cc3ccccc3)c2=O)cc1,15.75
3,Cc1ccc(-n2sc(=O)n(-c3ccccc3)c2=O)cc1,13.84
4,COc1ccc(-n2sc(=O)n(-c3ccccc3)c2=O)cc1,13.25
5,O=c1sn(-c2ccc(F)cc2)c(=O)n1-c1ccccc1,9.52
6,COc1ccc(-n2sc(=O)n(C3CCCCC3)c2=O)cc1,13.93
7,COc1ccc(-n2sc(=O)n(-c3ccc(Cl)cc3)c2=O)cc1,15.36
8,COc1ccc(-n2sc(=O)n(-c3ccc(C)cc3)c2=O)cc1,13.25
9,COc1ccc(-n2sc(=O)n(-c3ccc(OC)cc3)c2=O)cc1,14.8
10,O=c1sn(-c2ccccc2)c(=O)n1-c1ccccc1,12.01

# Tested on: Thoracic aorta
# Assay: Vasorelaxant activity in CD-1 mouse thoracic aorta rings assessed as inhibition of L-phenylephrine-induced contraction
# Type: functional, tissue-based
# Details: CD-1, Thoracic aorta
# Outline: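 Isolated aortic rings precontracted with phenylephrine (1 µM). Cumulative concentration–response curves of each donor (10 nM–300 µM) or DMSO vehicle. EC50 taken from the curves.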
row,SMILES,EC50 [µM]
1,Cc1ccc(-n2sc(=O)n(-c3ccccc3)c2=O)cc1,1.3
2,COc1ccc(-n2sc(=O)n(-c3ccccc3)c2=O)cc1,1.6
3,O=c1sn(-c2ccc(F)cc2)c(=O)n1-c1ccccc1,3.9
4,COc1ccc(-n2sc(=O)n(C3CCCCC3)c2=O)cc1,1.9
5,COc1ccc(-n2sc(=O)n(-c3ccc(Cl)cc3)c2=O)cc1,2.1
6,COc1ccc(-n2sc(=O)n(-c3ccc(C)cc3)c2=O)cc1,1.5
7,COc1ccc(-n2sc(=O)n(-c3ccc(OC)cc3)c2=O)cc1,3
8,O=c1sn(-c2ccccc2)c(=O)n1-c1ccccc1,1.7
